Several values for one entry are separate records, joined by “and”; a condition that tells them apart may be missing. Equal entries are not always repeated.
How the values were obtained:
[1] = target: Receptor-type tyrosine-protein phosphatase F (Rattus norvegicus) (UniProt Q64604); experiment: (§1) Inhibitory activity against rat recombinant leukocyte-common antigen-related molecule (LAR)
In short: (§2)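 Recombinant enzymes: human PTP1B; human PTPα intracellular fragment with both PTPase domains, cleaved from GST fusion; LAR with both PTPase domains; VHR purified to homogeneity. pNPP hydrolysis at 30 °C, pH 7.0, 50 mM 3,3-dimethylglutarate, ionic strength 0.15 M (NaCl), 10% DMSO final. Quenched with 1 N NaOH, A405 read. Ki from eight pNPP levels (0.2–5 Km) at three inhibitor concentrations.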

[2] = target: Dual specificity protein phosphatase 3 (Homo sapiens) (UniProt P51452); experiment: Inhibitory activity against human recombinant vaccinia H1 related phosphatase (Dual specificity protein phosphatase 3); in short: as §2
Dual specificity protein phosphatase 3 (Homo sapiens), sequence (P51452 whole entry, looked up): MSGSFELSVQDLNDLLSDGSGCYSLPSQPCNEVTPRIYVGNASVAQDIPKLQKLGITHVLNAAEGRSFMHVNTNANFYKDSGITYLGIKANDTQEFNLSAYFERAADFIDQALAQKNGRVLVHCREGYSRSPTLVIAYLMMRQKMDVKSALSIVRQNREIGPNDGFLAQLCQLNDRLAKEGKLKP

[3] = target: Receptor-type tyrosine-protein phosphatase alpha (Homo sapiens) (UniProt P18433); experiment: Inhibitory activity against protein tyrosine phosphatases alpha (PTP alpha); in short: as §2
Receptor-type tyrosine-protein phosphatase alpha (Homo sapiens), sequence (P18433 20-802 limits assumed): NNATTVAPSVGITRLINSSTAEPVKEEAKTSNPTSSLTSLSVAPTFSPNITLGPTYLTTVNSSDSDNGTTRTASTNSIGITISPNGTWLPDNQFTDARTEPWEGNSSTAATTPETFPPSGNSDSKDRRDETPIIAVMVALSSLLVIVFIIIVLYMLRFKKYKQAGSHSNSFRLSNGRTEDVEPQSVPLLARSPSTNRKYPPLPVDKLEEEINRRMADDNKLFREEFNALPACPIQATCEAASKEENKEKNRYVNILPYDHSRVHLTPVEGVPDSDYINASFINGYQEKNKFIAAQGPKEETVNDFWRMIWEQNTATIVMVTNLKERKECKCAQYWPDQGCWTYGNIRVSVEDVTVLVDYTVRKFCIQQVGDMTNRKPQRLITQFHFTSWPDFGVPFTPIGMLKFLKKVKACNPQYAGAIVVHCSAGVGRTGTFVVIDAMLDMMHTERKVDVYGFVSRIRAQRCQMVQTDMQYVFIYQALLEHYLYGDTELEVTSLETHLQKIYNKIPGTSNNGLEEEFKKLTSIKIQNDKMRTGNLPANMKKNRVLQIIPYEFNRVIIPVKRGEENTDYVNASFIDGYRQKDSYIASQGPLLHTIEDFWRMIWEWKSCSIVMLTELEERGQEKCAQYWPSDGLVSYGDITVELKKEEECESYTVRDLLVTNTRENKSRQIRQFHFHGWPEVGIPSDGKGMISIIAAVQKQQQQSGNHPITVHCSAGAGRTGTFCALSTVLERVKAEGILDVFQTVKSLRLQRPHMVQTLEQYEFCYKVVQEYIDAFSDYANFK

[4] = target: T1, Tyrosine-protein phosphatase non-receptor type 1 (Homo sapiens) (UniProt P18031); experiment: Inhibitory activity against protein tyrosine phosphatases (PTP1B) (Kis=slope inhibitory constant)
T1 sequence (whole entry): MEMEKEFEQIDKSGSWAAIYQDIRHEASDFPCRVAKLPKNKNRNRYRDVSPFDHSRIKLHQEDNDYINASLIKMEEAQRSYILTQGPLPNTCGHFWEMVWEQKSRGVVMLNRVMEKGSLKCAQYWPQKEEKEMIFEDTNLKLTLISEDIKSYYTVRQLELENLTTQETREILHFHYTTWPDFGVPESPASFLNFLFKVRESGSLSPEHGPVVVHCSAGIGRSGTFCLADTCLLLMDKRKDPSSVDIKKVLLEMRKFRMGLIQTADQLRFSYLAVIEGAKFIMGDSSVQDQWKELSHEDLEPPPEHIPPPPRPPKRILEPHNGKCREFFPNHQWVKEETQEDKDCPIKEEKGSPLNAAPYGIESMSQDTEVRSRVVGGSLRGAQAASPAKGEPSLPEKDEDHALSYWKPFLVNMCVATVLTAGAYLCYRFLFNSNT
In short: (§3)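 Recombinant enzymes used: human PTP1B and LAR bearing both PTPase domains. Compounds were dissolved in DMSO, with 10% DMSO final in all reactions. Buffer was 50 mM 3,3-dimethylglutarate, pH 7.0, ionic strength 0.15 M set with NaCl, at 30 °C. Initial rates of pNPP hydrolysis were measured at eight substrate levels (0.2–5 Km) and three fixed inhibitor levels. Reactions were quenched with NaOH and read at A405 (ε 18 000 M⁻¹ cm⁻¹), correcting for non-enzymatic hydrolysis. Kis (slope) and Kii (intercept) were obtained from steady-state kinetics.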

[5] = target: T1, Tyrosine-protein phosphatase non-receptor type 1 (Homo sapiens); experiment: Inhibitory activity against protein tyrosine phosphatases (PTP1B) (Kii=intercept inhibitory constant); in short: as §3
[6] = target: Receptor-type tyrosine-protein phosphatase F (Rattus norvegicus) (UniProt Q64604); experiment: as §1; in short: as §3; remark: listed apart in the source
[7] = target: T1, Tyrosine-protein phosphatase non-receptor type 1 (Homo sapiens); experiment: Inhibitory activity against protein tyrosine phosphatases (PTP1B); no inhibition at 1 mM

Receptor-type tyrosine-protein phosphatase F (Rattus norvegicus), sequence (Q64604 whole entry, the tested form may be a part): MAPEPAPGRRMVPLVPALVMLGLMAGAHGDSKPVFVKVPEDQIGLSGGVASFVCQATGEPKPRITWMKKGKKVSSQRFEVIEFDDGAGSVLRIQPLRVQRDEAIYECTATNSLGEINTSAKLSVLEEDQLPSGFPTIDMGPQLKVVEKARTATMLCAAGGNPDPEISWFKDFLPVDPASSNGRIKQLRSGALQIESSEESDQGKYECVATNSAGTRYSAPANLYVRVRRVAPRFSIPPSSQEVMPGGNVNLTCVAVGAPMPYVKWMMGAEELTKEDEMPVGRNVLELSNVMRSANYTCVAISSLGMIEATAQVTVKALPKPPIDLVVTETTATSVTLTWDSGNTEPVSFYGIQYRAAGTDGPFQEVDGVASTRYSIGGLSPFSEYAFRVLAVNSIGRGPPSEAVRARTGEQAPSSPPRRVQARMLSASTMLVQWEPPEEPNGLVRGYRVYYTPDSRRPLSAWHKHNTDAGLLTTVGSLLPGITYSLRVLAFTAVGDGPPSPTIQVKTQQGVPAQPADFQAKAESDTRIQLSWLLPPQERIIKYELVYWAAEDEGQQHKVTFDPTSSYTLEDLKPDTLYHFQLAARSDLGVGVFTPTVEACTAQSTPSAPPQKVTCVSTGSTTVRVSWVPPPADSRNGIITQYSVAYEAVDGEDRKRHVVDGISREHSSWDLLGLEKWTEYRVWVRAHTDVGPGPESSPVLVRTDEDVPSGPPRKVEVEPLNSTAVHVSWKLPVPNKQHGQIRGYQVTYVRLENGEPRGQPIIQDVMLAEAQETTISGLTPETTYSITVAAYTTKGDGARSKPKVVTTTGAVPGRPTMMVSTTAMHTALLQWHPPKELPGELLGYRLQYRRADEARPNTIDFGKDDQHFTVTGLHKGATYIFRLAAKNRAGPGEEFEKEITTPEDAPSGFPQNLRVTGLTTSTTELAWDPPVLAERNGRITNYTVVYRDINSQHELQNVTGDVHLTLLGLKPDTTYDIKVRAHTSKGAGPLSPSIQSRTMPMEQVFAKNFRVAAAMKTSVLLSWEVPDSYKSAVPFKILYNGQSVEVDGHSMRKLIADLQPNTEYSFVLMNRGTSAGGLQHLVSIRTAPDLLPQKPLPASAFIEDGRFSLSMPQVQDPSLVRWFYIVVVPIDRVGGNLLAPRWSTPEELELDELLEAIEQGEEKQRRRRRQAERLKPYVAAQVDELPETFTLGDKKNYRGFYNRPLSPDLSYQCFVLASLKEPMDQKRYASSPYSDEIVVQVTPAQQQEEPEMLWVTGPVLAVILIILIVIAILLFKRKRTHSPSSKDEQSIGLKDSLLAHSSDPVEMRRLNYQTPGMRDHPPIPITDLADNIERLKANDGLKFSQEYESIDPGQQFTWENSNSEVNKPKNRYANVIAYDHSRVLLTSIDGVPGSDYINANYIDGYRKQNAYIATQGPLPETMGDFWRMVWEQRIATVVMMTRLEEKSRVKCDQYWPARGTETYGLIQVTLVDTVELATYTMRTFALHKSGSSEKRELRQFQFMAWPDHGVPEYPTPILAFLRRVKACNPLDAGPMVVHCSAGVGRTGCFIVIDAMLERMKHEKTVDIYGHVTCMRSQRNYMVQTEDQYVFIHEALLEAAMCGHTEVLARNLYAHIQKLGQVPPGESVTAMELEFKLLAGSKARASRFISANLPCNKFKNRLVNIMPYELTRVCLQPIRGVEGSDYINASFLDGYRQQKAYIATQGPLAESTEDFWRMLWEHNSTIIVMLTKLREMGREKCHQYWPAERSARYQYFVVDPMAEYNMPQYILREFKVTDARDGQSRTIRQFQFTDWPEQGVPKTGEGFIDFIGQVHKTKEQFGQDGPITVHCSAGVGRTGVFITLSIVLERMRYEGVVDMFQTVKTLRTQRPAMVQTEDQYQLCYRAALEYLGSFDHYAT

Structure (SMILES) | Kis [1] | Kis [2] [µM] | Kis [3] [µM] | Kis [4] [µM] | Kii [5] [µM] | Kii [6] [µM] | NI [7]
O=C(O)c1cc(NCn2c(S)nc3ccccc32)ccc1O | > 100 µM | > 100 | 180 | 61 | – | – | –
O=C(O)c1ccccc1O | – | – | – | 19400 | – | – | –
O=C(O)c1ccc(Oc2ccc(C(=O)c3ccc4c(c3)C(=O)OC4=O)cc2)cc1 | > 1000 µM | > 1000 | > 1000 | 510 | – | – | –
O=[N+]([O-])c1ccc(OS(=O)(=O)O)cc1 | – | – | – | 10000 | – | – | –
O=C(CSc1nnc(Nc2ccc(F)cc2)s1)c1ccc(Cl)cc1 | 53 µM | > 100 | 57 | 110 | 131 | 92 | –
C[C@]12CC[C@@H]3c4ccc(OS(=O)(=O)O)cc4CC[C@H]3[C@@H]1CC[C@@H]2O | – | – | – | – | – | – | no inhibition at 1 mM
O=S(=O)(O)c1ccc2c3c(ccc2c1)CCCC3 | > 1000 µM | > 1000 | 410 | 240 | – | – | –
Cc1ccc2c(c1)nc(S)n2CNc1ccc(C(=O)O)c(O)c1 | – | – | – | 750 | – | – | –
O=C(/C=C/c1cccc([N+](=O)[O-])c1)c1c(O)nc2cc([N+](=O)[O-])ccc2c1-c1ccccc1 | > 100 µM | > 100 | > 100 | 54 | – | – | –
C[C@]12CC[C@@H]3c4ccc(OS(=O)(=O)O)cc4CC[C@H]3[C@@H]1CCC2=O | – | – | – | 2100 | – | – | –
O=C1c2ccccc2-c2cc([N+](=O)[O-])cc3cccc1c23 | 68 µM and 57 µM | > 100 | > 100 | 21 | – | – | –
O=S(=O)(O)Oc1c2ccccc2c2ccc3c(OS(=O)(=O)O)c4ccccc4c4ccc1c2c34 | > 100 µM | > 100 | > 100 | 39 | – | – | –
